PGC1a Ac signal: raises PGC1a acetylation signal in U2OS cells. activation, % at 15.6 µM. 350,000 tested, 0.21% active. U2OS PGC1a acetylation AlphaScreen, overnight;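 active = every replicate reaching activation of at least 50%, whatever the mean replicate activation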;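 note: hits raise the AlphaScreen acetylation signal above neutral controls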
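System: flag-PGC1a/GCN5 U2OS cells / Input: 7000 cells/well / Compound: single test concentration per compound / Incubation: overnight compound treatment, 37 °C / Technique: AlphaScreen on lysates with anti-acetyl-lysine antibody, acceptor and donor beads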
* marks the source's active call; other numbers are inactive results. Shown is part of a subset that was picked to be rich in hits.

SMILES	PGC1a Ac signal
CC1=CC(=O)C=C(C)C1=NOS(=O)(=O)c1ccccc1	60.8*
CCOC(=O)c1oc2nc3c(cc2c1N)COC(C)(C)C3	63.1*
O=S(=O)(/C(=C\c1ccc(C(F)(F)F)cc1)c1nc2ccccc2[nH]1)c1ccccc1	-59.8
C=C1CCN(c2ccc(C(=O)NCc3ccccc3)cc2[N+](=O)[O-])CC1	-43.9
COc1cccc(C(=O)/C=C/c2ccc(OCC#N)c(OC)c2)c1	183.2*
C#CCN(C[C@@H]1[C@@H](OC(=O)NCC2CCCCC2)[C@@H](OC(=O)NCC2CCCCC2)Cn2c(=O)ccc(=O)n21)S(=O)(=O)c1ccc(C)cc1	-91.4
Cc1noc(C)c1S(=O)(=O)Nc1ccc2c(c1)C(=O)N([C@@H](C)CO)C[C@@H](C)[C@@H](CN(C)CC1CCCCC1)OCCCC[C@@H](C)O2	-84.6
CC1CC1C(=O)N(C)CC(=O)Nc1cccc(F)c1 (stereo not given)	77.6*
Cc1cccc(NC(=O)CCC(=O)N/N=C/c2ccc(O)cc2O)c1	51.2*
COc1ccc(-c2ccc(C3[C@@H]4CN(C(=O)Nc5cccc(F)c5)C[C@H]3N4)cc2)cc1 (stereo not given in full)	64.3*
CCC(C)NC(=O)c1ccc2c(SCC(=O)O)c3c(nc2c1)CCCC3 (stereo not given)	-41.0
CCn1c(Oc2ccccc2F)nc2c1c(=O)n(C)c(=O)n2C	-40.4
Cc1cc(C)cc(OC(=O)CS(=O)c2ccc(C(F)(F)F)cc2[N+](=O)[O-])c1 (stereo not given)	63.9*
NC(=O)COC(=O)CC(NC(N)=O)c1ccc(Cl)cc1 (stereo not given)	-106.6
CC(C)C#Cc1ccc([C@@H]2[C@H]3CN(C(=O)NC4CCCC4)CC(=O)N3[C@H]2CO)cc1	-48.3
Cc1cc(C)n(C/C=C/Cn2nc(C)cc2C)n1	-43.8
Cn1cnnc1Sc1ccc(/C=C/C(=O)c2ccc(O)cc2)cc1[N+](=O)[O-]	58.0*
Cc1ccccc1OCC(O)CNC1CCC(NCC(O)COc2ccccc2C)CC1 (stereo not given)	88.3*
C[C@H](CO)N1C[C@H](C)[C@H](CN(C)C(=O)NC2CCCCC2)Oc2cc(C#Cc3ccc(F)cc3)ccc2S1(=O)=O	-55.0
COc1ccccc1/C=C1\SC(=S)N(CCC(=O)NCCCn2ccnc2)C1=O	121.5*
CCc1oc2c(C)c(O)ccc2c(=O)c1-c1ccc2ccccc2n1	-48.5
CC[C@H](C)[C@@H]1NC(=O)[C@@H](CC(C)C)NC(=O)[C@H](C(C)C)NC(=O)[C@H]2CSSC[C@H](NC1=O)C(=O)N2	-72.2
C[C@@H]1CN([C@H](C)CO)C(=O)c2cc(NS(C)(=O)=O)ccc2O[C@@H]1CN(C)S(=O)(=O)c1ccc(Cl)cc1	-41.9
O=C(NC(=S)Nc1cc(Cl)ccc1O)c1cccc(Br)c1	-55.9
CCN(CC)S(=O)(=O)c1cccc(-c2nnc(SCc3ncc(-c4ccccc4)o3)n2C)c1	-43.2
SMILES	PGC1a Ac signal
CC(=O)Nc1cccc(-c2ccnc3c2CC(C)(C(=O)Nc2ccc(C(C)C)cc2)O3)c1 (stereo not given)	69.6*
CC(C)(c1ccccc1)c1ccc(OCCCNCCO)cc1	87.7*
Cc1cc(C)c(C#N)c(SCC(=O)Nc2nnc(-c3ccccc3)s2)n1	-44.9
C/C(N)=C(/C#N)C(=O)COc1ncnc2ccc(Br)cc12	89.8*
CN(CC(=O)NCC1CCCO1)S(=O)(=O)c1cc(Cl)ccc1Cl (stereo not given)	-48.3
COc1cc(NC(=S)NN2CCOCC2)cc(OC)c1	-60.6
CCCCOP(=O)(c1ccc(N(C)C)cc1)C(O)c1ccc(OC)cc1 (stereo not given)	-82.0
COc1ccccc1-c1ccc2c(c1)O[C@@H](CN(C)Cc1ccc3c(c1)OCO3)[C@@H](C)CN([C@H](C)CO)S2(=O)=O	64.4*
Cc1cc(C)c(NC(=O)c2ccc(S(=O)(=O)N(C)C)cc2)c(C)n1	-50.4
O=C(CCN1CCc2ccccc2C(c2ccccc2)C1)c1ccc2c(c1)OCCO2 (stereo not given)	68.8*
C/C=C/c1ccc2c(c1)O[C@@H](CN(C)C(=O)NC(C)C)[C@H](C)CN([C@H](C)CO)S2(=O)=O	-44.4
CCCNC(=O)COC(=O)c1ccccc1C(=O)c1ccc(Cl)c([N+](=O)[O-])c1	126.9*
Cc1cccc(-n2c(=O)cc(N3CCN(c4ccc(F)cc4)CC3)[nH]c2=O)c1	-54.9
C[C@H]1CN([C@@H](C)CO)C(=O)c2cc(C#CC(C)(C)O)cnc2O[C@@H]1CN(C)C(=O)C1CCC1	-100.7
CC(=O)c1cccc(NC(=S)NC(=O)c2ccc(Br)cc2)c1	-41.4
c1ccc(N2CCN(c3ccccc3)C2c2ccncc2)cc1	-91.3
C[C@@H]1CCCCO[C@@H](CN(C)C(=O)c2ccncc2)[C@@H](C)CN([C@H](C)CO)C(=O)c2cc(NC(=O)CCCCCC(=O)Nc3ccccc3N)ccc2O1	-99.2
OC(c1cc(C(F)(F)F)nc2c(C(F)(F)F)cccc12)C1CCCCN1 (stereo not given)	78.1*
